According to ChEMBL document CHEMBL2074217, “Differences in the transport of the antiepileptic drugs phenytoin, levetiracetam and carbamazepine by human and mouse P-glycoprotein” (Neuropharmacology, 2006):

What was measured:
Type in all cases: functional, cell-based
[1] = target: ATP-binding cassette sub-family C member 2 (Homo sapiens, UniProt Q92887); test: TP_TRANSPORTER: transcellular transport in MRP2-expressing MDCKII cells; conditions: dog, mdck-ii
Method in brief: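 Directional transcellular transport was measured across polarized MDCKII monolayers transfected with human MRP2 cDNA and compared with wildtype MDCKII cells. Vinblastine served as the reference MRP2 substrate. The read-out was the transport ratio (TR).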

[2] = target: T1, ATP-dependent translocase ABCB1 (Homo sapiens, UniProt P08183); test: TP_TRANSPORTER: transcellular transport in MDR1-expressing LLC-PK1 cells; conditions: pig
Method in brief: (§1)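 Polarized monolayers of LLC-PK1 pig kidney cells transfected with human MDR1, mouse mdr1a or mouse mdr1b cDNA, paired with wildtype LLC-PK1 monolayers. Directional transport across the monolayer was expressed as a transport ratio. The Pgp inhibitor PSC833 was used to test whether transport was Pgp-specific. Cyclosporin A served as the positive-control Pgp substrate.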

[3] = target: T2, ATP-dependent translocase ABCB1 (Mus musculus, UniProt P21447); test: TP_TRANSPORTER: transcellular transport in mdr1a-expressing LLC-PK1 cells; conditions: pig; method in brief: as §1
[4] = target: ATP-dependent translocase ABCB1 (Mus musculus, UniProt P06795); test: TP_TRANSPORTER: transcellular transport in mdr1b-expressing LLC-PK1 cells; conditions: pig; method in brief: as §1
[5] = target: T2, ATP-dependent translocase ABCB1; test: TP_TRANSPORTER: inhibition of cyclosporin A transcellular transport by carbamazepine at a concentration of 224uM in mdr1a-expressing LLC-PK1 cells; conditions: pig, llc-pk1, 224 µM
[6] = target: T1, ATP-dependent translocase ABCB1; test: TP_TRANSPORTER: inhibition of cyclosporin A transcellular transport by carbamazapine 224 uM in MDR1-expressing LLC-PK1 cells; conditions: pig, llc-pk1, 224 µM
[7] = target: T1, ATP-dependent translocase ABCB1; test: TP_TRANSPORTER: inhibition of cyclosporin A transcellular transport by PSC833 at a concentration of 30uM in MDR1-expressing MDCKII cells; conditions: dog, mdck-ii
[8] = target: T2, ATP-dependent translocase ABCB1; test: TP_TRANSPORTER: inhibition of levetiracetam transcellular transport by PSC833 at a concentration of 30uM in mdr1a-expressing LLC-PK1 cells; conditions: pig, llc-pk1, 30 µM
[9] = target: T2, ATP-dependent translocase ABCB1; test: TP_TRANSPORTER: inhibition of cyclosporin A transcellular transport by PSC833 at a concentration of 30uM in mdr1a-expressing LLC-PK1 cells; conditions: pig, llc-pk1, 30 µM
[10] = target: T2, ATP-dependent translocase ABCB1; test: TP_TRANSPORTER: inhibition of phenytoin transcellular transport by PSC833 at a concentration of 30uM in mdr1a-expressing LLC-PK1 cells; conditions: pig, llc-pk1, 30 µM
[11] = target: T1, ATP-dependent translocase ABCB1; test: TP_TRANSPORTER: inhibition of cyclosporin A transcellular transport by tariquidar at a concentration of 0.2uM in MDR1-expressing MDCKII cells; conditions: dog, mdck-ii

T1 sequence (P08183 whole entry): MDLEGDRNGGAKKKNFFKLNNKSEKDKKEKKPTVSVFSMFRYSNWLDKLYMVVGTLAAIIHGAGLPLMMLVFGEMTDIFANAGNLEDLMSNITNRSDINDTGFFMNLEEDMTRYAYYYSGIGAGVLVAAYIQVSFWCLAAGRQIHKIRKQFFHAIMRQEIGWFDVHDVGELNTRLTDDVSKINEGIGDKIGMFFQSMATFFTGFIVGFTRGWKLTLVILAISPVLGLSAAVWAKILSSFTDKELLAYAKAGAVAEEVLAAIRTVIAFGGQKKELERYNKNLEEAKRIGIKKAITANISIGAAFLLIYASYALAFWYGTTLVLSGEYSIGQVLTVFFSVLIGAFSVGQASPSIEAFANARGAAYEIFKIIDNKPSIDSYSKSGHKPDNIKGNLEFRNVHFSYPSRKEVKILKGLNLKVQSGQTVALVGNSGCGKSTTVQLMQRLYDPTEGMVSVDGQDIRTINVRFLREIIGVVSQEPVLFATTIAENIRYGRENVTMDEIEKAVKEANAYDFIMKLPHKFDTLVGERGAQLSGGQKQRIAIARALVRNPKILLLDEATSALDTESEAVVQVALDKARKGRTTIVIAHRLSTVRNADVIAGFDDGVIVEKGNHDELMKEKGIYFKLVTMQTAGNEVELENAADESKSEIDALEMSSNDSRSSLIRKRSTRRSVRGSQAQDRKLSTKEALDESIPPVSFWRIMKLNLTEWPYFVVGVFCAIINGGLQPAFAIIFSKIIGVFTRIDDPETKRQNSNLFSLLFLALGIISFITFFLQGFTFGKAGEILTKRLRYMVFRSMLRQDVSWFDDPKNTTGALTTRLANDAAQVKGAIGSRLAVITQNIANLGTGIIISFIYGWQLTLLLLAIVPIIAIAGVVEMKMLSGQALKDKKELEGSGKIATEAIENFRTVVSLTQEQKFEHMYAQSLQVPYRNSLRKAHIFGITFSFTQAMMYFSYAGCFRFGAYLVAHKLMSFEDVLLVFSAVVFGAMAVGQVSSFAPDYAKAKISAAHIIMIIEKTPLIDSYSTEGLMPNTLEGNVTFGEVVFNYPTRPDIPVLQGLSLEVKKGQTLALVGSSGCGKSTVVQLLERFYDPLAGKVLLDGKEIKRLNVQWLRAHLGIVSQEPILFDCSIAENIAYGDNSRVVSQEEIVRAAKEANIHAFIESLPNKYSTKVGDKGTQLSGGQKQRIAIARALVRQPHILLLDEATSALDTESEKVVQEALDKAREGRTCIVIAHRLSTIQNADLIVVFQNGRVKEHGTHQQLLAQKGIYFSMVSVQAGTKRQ
Chain of ATP-binding cassette sub-family C member 2 (Q92887 whole entry): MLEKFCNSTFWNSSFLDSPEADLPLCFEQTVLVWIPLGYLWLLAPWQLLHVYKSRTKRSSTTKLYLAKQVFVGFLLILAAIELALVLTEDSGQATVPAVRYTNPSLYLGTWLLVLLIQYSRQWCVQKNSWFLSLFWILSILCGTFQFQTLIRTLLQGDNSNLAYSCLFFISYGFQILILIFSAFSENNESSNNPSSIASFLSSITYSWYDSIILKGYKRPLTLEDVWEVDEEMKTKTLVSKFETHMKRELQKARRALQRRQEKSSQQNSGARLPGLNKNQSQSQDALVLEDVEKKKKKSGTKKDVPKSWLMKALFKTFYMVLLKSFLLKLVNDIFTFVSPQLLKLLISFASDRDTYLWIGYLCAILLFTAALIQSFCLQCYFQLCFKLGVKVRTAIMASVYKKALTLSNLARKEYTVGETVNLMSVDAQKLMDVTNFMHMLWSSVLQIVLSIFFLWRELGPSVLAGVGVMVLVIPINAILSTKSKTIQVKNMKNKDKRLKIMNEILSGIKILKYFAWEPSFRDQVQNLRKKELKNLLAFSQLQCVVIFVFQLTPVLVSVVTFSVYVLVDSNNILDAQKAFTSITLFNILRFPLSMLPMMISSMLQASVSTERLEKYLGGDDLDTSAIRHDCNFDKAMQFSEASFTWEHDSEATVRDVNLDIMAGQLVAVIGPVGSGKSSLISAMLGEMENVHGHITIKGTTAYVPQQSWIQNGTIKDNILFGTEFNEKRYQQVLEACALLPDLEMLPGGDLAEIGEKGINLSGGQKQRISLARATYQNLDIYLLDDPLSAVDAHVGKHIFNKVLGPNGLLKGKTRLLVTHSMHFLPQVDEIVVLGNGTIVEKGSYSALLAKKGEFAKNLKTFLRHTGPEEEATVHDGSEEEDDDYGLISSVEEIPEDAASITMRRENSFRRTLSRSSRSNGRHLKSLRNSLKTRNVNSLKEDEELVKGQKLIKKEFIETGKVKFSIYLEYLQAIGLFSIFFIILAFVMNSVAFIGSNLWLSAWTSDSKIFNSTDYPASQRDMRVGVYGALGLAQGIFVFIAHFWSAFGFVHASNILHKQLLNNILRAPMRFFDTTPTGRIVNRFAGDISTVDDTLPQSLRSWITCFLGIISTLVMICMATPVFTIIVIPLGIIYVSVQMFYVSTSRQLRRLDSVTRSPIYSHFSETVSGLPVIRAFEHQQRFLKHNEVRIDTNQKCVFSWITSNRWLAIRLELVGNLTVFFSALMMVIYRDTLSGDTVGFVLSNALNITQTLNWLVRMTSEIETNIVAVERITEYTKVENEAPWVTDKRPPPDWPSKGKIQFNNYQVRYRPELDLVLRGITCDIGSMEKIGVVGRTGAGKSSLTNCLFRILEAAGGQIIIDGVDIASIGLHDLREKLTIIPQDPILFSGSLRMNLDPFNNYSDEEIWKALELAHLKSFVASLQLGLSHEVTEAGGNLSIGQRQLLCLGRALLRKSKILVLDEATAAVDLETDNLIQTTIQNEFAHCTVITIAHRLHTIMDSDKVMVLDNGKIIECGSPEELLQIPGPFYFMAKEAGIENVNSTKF
T2 sequence (P21447 whole entry): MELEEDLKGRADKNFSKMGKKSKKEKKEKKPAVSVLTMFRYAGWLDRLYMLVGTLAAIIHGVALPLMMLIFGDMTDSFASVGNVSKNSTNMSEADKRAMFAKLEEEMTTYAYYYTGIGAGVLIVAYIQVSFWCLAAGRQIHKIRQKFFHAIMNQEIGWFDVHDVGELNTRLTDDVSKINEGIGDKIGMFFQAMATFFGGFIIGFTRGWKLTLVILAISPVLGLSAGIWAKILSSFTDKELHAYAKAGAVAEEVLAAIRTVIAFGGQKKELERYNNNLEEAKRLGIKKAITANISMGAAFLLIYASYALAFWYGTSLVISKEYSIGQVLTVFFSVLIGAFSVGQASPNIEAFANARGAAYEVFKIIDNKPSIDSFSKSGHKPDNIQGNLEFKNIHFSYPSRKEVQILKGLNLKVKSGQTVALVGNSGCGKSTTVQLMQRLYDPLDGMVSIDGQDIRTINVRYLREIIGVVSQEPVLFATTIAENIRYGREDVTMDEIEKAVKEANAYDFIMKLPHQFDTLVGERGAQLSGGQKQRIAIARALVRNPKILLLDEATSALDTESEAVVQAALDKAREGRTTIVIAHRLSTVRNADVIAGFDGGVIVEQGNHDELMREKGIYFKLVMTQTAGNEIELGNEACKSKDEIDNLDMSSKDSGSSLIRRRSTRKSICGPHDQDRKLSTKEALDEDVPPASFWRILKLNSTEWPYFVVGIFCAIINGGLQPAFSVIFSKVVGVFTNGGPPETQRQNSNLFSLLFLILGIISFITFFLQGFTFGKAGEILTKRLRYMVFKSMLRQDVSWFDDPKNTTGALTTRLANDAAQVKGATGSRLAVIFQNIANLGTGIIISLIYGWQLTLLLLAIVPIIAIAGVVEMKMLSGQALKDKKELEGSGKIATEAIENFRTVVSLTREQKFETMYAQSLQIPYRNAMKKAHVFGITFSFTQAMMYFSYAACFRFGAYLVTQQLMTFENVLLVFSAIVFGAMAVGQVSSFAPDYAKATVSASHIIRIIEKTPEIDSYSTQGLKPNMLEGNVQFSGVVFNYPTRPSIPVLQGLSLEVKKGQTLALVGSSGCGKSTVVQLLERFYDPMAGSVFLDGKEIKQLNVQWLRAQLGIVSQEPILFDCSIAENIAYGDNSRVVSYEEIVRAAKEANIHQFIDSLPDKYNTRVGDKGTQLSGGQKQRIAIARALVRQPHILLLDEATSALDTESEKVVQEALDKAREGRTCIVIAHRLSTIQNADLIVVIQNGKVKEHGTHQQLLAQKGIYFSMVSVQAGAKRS

SMILES: CC[C@@H](C(N)=O)N1CCCC1=O
- Activity [1]: is not a substrate [-]
- Activity [2]: is not a substrate [-]
- Activity [3]: substrate [+]
- Activity [4]: is not a substrate [-]

SMILES: NC(=O)N1c2ccccc2C=Cc2ccccc21 [CARBAMAZEPINE]
- Activity [2]: is not a substrate [-]
- Activity [3]: is not a substrate [-]
- Activity [5]: is not an inhibitor [-]
- Activity [4]: is not a substrate [-]
- Activity [6]: is not a inhibitor [-]

SMILES: C/C=C/C[C@@H](C)C(=O)[C@H]1C(=O)N[C@@H](C(C)C)C(=O)N(C)CC(=O)N(C)[C@@H](CC(C)C)C(=O)N[C@@H](C(C)C)C(=O)N(C)[C@@H](CC(C)C)C(=O)N[C@@H](C)C(=O)N[C@H](C)C(=O)N(C)[C@@H](CC(C)C)C(=O)N(C)[C@@H](CC(C)C)C(=O)N(C)[C@@H](C(C)C)C(=O)N1C [VALSPODAR]
- Activity [7]: inhibitor [+]
- Activity [8]: inhibitor [+]
- Activity [9]: inhibitor [+]
- Activity [10]: inhibitor [+]

SMILES: O=C1NC(=O)C(c2ccccc2)(c2ccccc2)N1 [PHENYTOIN]
- Activity [1]: substrate [+]
- Activity [2]: is not a substrate [-]
- Activity [3]: substrate [+]
- Activity [4]: is not a substrate [-]

SMILES: COc1cc2c(cc1OC)CN(CCc1ccc(NC(=O)c3cc(OC)c(OC)cc3NC(=O)c3cnc4ccccc4c3)cc1)CC2
- Activity [11]: inhibitor [+]

SMILES: CC[C@]1(O)C[C@@H]2CN(CCc3c([nH]c4ccccc34)[C@@](C(=O)OC)(c3cc4c(cc3OC)N(C)[C@H]3[C@@](O)(C(=O)OC)[C@H](OC(C)=O)[C@]5(CC)C=CCN6CC[C@]43[C@@H]65)C2)C1 [VINBLASTINE]
- Activity [1]: substrate [+]
